Measurements pooled from the literature.
Lines come from different studies, so protocols differ.

Compound	system	setting	measurement	result
C=CC(=O)N1CC2CC(n3nc(-c4ccc(C(=O)Nc5ccccn5)cc4)c4c(N)ncnc43)CC2C1 (stereo not drawn)	male Wistar rat, plasma	oral, 10 mg/kg	AUC(0-t)	2730 ng·h/mL
CCc1cc(C(=O)NC)c2nccc(N3CCc4c(cc(Cn5ccnc5)cc4-c4cn(C)nc4C(F)(F)F)C3=O)c2c1	male Sprague-Dawley rat, plasma	oral, 100 mg/kg, single dose	AUC(0-inf)	37300 ng·h/mL
CCOC(=O)[C@@]12C[C@@H]1[C@@H](n1ccc3c(NC)nc(C#Cc4ccc(Cl)s4)nc31)[C@H](O)[C@@H]2O	male Sprague-Dawley rat, plasma	intravenous, 0.5 mg/kg	AUC(0-t)	27.6 ng·h/mL
CCn1ncc2c(N3CCC(c4ccccn4)C3)nc(-c3ccccn3)nc21 (stereo not drawn)	PAMPA	10 µM, 3 h, pH 7.4	Papp	30.2 ×10⁻⁶ cm/s
Cc1cn2nc(-c3cc(=O)n4cc(N5CCNC6(CC6)C5)ccc4n3)cc(C)c2n1	cynomolgus monkey, plasma	–	fraction unbound	0.15
N#CC1CCCN(c2nc(-c3ccccn3)nc3ccccc23)C1 (stereo not drawn)	PAMPA	10 µM, 3 h, pH 7.4	Papp	22.4 ×10⁻⁶ cm/s
CCNc1ccnc(Nc2cccc(-c3cccnc3)c2)n1	PAMPA	50 nM, 30 min	Papp	2200 ×10⁻⁶ cm/s
c1ccc(C2CCN(c3nc(-c4ccn[nH]4)nc4ccccc34)C2)nc1 (stereo not drawn)	PAMPA	10 µM, 3 h, pH 7.4	Papp	41.5 ×10⁻⁶ cm/s
CC[C@H](C)Nc1ccnc(Nc2cccc(-c3cccnc3)c2)n1	PAMPA	50 nM, 30 min	Papp	2000 ×10⁻⁶ cm/s
